Experiment [1] has as its target T1, wt-arr2_1-418 (full-length human arrestin-2) (Homo sapiens, UniProt P49407). As to the kind of experiment: Isothermal titration calorimetry. It counts as binding. The gist of the method: (§1)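 Untagged protein from E. coli BL21, purified by ammonium sulfate precipitation, heparin affinity and size exclusion. ITC at 283K in 10 mM NaH2PO4 pH 7.0, 100 mM NaCl: cell arrestin-2 0.01 mM, syringe test peptide 0.5 mM. 13 injections of 15 ul, 210 s apart, up to 2-fold peptide excess. Peptide dilution heats into buffer run as control. Isotherms fitted to one-site, 1:1 model.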
In general terms: ITC needs no label: the signal is the heat of the interaction.

Experiment [2] has as its target T2, tr-arr2_1-382 (truncated human arrestin-2 mutant) (Homo sapiens, UniProt P49407). The experiment is described as follows: Isothermal titration calorimetry. Type of experiment: binding. The essentials: as §1
Experiment [3] has as its target truncated human arrestin-2 mutant comprised of residues 1-382 (tr-arr2_(1-382)) (human) (UniProt P49407). The experiment is described as follows: ITC.
Experiment [4] deals with wild-type human arrestin-2 (wt-arr2_(1-418)) (human) (UniProt P49407). As to the kind of experiment: ITC.
Chain of wild-type human arrestin-2 (wt-arr2_(1-418)) (human) (P49407 whole entry, the tested form may be a part): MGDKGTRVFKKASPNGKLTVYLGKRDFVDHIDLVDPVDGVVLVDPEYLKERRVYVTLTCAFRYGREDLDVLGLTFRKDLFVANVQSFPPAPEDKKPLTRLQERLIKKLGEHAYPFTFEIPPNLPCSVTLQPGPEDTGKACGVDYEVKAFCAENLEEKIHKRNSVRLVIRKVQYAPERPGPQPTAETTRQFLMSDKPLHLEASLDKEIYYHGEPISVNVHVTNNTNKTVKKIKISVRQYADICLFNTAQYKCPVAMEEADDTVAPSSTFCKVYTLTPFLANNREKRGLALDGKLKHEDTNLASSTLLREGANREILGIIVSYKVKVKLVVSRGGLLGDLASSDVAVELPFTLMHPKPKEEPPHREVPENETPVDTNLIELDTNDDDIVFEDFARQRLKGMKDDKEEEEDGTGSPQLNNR
For experiment [5], the target named is T2, tr-arr2_1-382 (truncated human arrestin-2 mutant). As to the kind of experiment: Transferred NOESY NMR of arrestin-peptide mixture, truncated arrestin-2. It counts as binding. The note with it: 0.1 mM tr-arr2_1-382, 1 mM peptide (1:10), pH 6.9-7.1, 10°C, 600 MHz.
The target of experiment [6] is T1, wt-arr2_1-418 (full-length human arrestin-2). The experiment is described as follows: Transferred NOESY NMR of arrestin-peptide mixture, full-length arrestin-2. The note with it: 0.1 mM wt-arr2_1-418, 1 mM peptide (1:10), pH 6.9-7.1, 10°C, 600 MHz. It counts as binding.
For another experiment, the system named is arrestin-2. The settings on record: doubly phosphorylated Thr419-ASN439 peptide of CB1 C-terminus; cited from earlier work.
Setting [7] is: ITC, 283K, 10 mM NaH2PO4 pH 7.0, 100 mM NaCl.

Non-standard residues stand in square brackets, D forms with d. Residues, ends and D or L forms follow the SMILES beside them. pT = C[C@@H](OP(=O)(O)O)[C@H](N)C(=O)O; pS = N[C@@H](COP(=O)(O)O)C(=O)O

Broadly, the Kd is a measure of binding affinity in units of concentration. Low readings indicate tighter binding, high ones weaker binding.

T1 sequence (P49407 whole entry): as the sequence (P49407 whole entry, the tested form may be a part) above
T2 sequence (P49407 1-382, change not shown): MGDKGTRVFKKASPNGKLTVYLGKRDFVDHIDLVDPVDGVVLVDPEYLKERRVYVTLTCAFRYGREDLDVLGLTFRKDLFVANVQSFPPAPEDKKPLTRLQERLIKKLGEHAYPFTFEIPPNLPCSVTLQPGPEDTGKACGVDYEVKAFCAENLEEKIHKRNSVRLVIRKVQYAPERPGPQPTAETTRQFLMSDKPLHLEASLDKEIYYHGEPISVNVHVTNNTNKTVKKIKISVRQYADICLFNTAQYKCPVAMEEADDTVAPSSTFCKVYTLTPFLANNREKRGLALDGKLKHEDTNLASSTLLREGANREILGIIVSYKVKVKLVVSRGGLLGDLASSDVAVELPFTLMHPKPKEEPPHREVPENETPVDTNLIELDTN
Chain of truncated human arrestin-2 mutant comprised of residues 1-382 (tr-arr2_(1-382)) (human) (P49407 1-382, change not shown): as above

For `CC[C@H](C)[C@H](NC(=O)[C@H](CCCCN)NC(=O)[C@@H](NC(=O)[C@@H](N)[C@@H](C)O)C(C)C)C(=O)N[C@@H](C)C(=O)N[C@@H](CCCCN)C(=O)N[C@H](C(=O)N[C@H](C(=O)N[C@@H](CCSC)C(=O)N[C@@H](COP(=O)(O)O)C(=O)N[C@H](C(=O)N[C@@H](COP(=O)(O)O)C(=O)N[C@H](C(=O)N[C@@H](CC(=O)O)C(=O)N[C@H](C(=O)N[C@@H](COP(=O)(O)O)C(=O)N[C@@H](C)C(=O)N[C@@H](CCC(=O)O)C(=O)N[C@@H](C)C(=O)N[C@@H](CC(C)C)C(=O)O)[C@@H](C)OP(=O)(O)O)[C@@H](C)O)C(C)C)[C@@H](C)OP(=O)(O)O)C(C)C` [CB1^5P454-473] (H-TVKIAKV[pT]M[pS]V[pS]TD[pT][pS]AEAL-OH), the figures for the dissociation constant Kd in experiment [1] and in experiment [2] were ~116 µM and ~2.2 µM, respectively.
“CB1^5P_(454-473), pentaphosphorylated peptide mimicking residues 454-473 of CB1”: the Kd in experiment [3] is 2.2 µM; in experiment [4] it was 116 µM.
On to TVKIAKVTMSVSTDTSAEAL [CB1_454-473], for which the “interaction by ITC” value in experiment [1] (setting [7]) and in experiment [2] (setting [7]) was “no indication of an interaction” throughout. Besides, the “nOe change on addition of arrestin / interaction” value in experiment [5] and in experiment [6] was “no additional peaks in the nOe spectra compared to the free peptide spectrum suggesting little or no interaction” in each case.
For the molecule “doubly phosphorylated version of a peptide corresponding to residues Thr419-ASN439 of the CB1 C-terminus: doubly phosphorylated peptide corresponding to residues Thr419-ASN439 of the CB1 C-terminus, responsible for desensitization”, the “binding and bound conformation” value in the experiment with arrestin-2 is “binds to arrestin-2 and adopts helical conformations in the vicinity of the phosphorylated residues”.

The record behind these values is publication PMC3634367 (Biochemistry, 2011).
